Source: ChEMBL document CHEMBL1141128, “Structure-activity relationship study on a simple cationic peptide motif for cellular delivery of antisense peptide nucleic acid” (J Med Chem, 2005)
Non-standard residues stand in square brackets, D forms with d. Residues, ends and D or L forms follow the SMILES beside them. Lys(Me2) = CN(C)CCCC[C@H](N)C(=O)O; hLys = NCCCCC[C@H](N)C(=O)O; Nlys = NCCCCNCC(=O)O

Experiments:
[1] = system: CD40 mRNA; test: […] CD40 expression in BCL1 cells treated with 1 uM peptide nucleic acid (PNA)conjugate; n=3; assay type: functional, cell-based; settings: Mus musculus
In short: (§1)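 Mouse BCL1 cells in DMEM with 10% FBS, given conjugate at 1, 3 or 10 μM by free uptake (no transfection agent) for 3 days. Cells trypsinised and stained 1 h with FITC anti-CD40 (HM40-3) or isotype control, then surface CD40 read by flow cytometry. Results are % untreated control, mean ± SD, n = 3.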

[2] = Half-life of the conjugate when treated with 10% foetal bovine serum for enzymatic stability; assay type: ADME, Bos taurus; settings: cattle
In short: (§2)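 Conjugates at 20 μM in 10% FBS RPMI 1640 medium or 25% mouse serum (Hepes-stabilised, diluted in PBS, pH 7.1–7.4), incubated at 37 °C. Sampled to 168 h (FBS) or 48 h (serum); proteins precipitated with 10% DCA, PNA 6mer internal standard added. Analysed by C3 RP-HPLC at 60 °C; t1/2 from normalised full-length peak area versus time.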

[3] = system: CD40 mRNA; test: […] CD40 expression in BCL1 cells treated with 3 uM peptide nucleic acid (PNA)conjugate; n=3; assay type: functional, cell-based; settings: Mus musculus; in short: as §1
[4] = system: BCL1; test: Inhibitory concentration against BCL1 cell proliferation in WST-1 assay; assay type: functional, Mus musculus
In short: (§3)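 BCL1 cells, 2000 per well, grown in DMEM with 10% FBS at 37 °C and 5% CO2. Exposed to conjugate for 3 days, then viable cells read by WST-1 absorbance at 450 nm. Value is the concentration at which absorbance fell below 50% of untreated control; triplicates.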

[5] = Half-life of the conjugate when treated with 25% murine serum for enzymatic stability; No data available; assay type: ADME; settings: mouse; in short: as §2
[6] = system: CD40 mRNA; test: […] CD40 expression in BCL1 cells treated with 10 uM peptide nucleic acid (PNA)conjugate; n=3; assay type: functional, cell-based; settings: Mus musculus; in short: as §1
[7] = Half-life of the conjugate when treated with 25% murine serum for enzymatic stability; assay type: ADME; settings: mouse; in short: as §2
[8] = system: BCL1; test: Inhibitory concentration against BCL1 cell proliferation in WST-1 assay; Range 10-20; assay type: functional, Mus musculus; in short: as §3

Structure (SMILES) | half-life [2] [h] | T1/2 [5] | half-life [7] [h] | UTC [1] [%] | UTC [3] [%] | IC50 for cell proliferation [4] [µM] | UTC [6] [%] | IC50 [8] [µM]
CN(C)CCCC[C@H](NC(=O)[C@H](CCCCN(C)C)NC(=O)[C@H](CCCCN(C)C)NC(=O)[C@H](CCCCN(C)C)NC(=O)[C@H](CCCCN(C)C)NC(=O)[C@H](CCCCN(C)C)NC(=O)[C@H](CCCCN(C)C)NC(=O)[C@@H](N)CCCCN(C)C)C(=O)N[C@H](C=O)CCCCN (H-[Lys(Me2)][Lys(Me2)][Lys(Me2)][Lys(Me2)][Lys(Me2)][Lys(Me2)][Lys(Me2)][Lys(Me2)]K-aldehyde) | > 168 |  | > 48 | 94 | 89 | 10 | 71 | 
NCCCC[C@H](NC(=O)CN(CCCCN)C(=O)CN(CCCCN)C(=O)CN(CCCCN)C(=O)CN(CCCCN)C(=O)CN(CCCCN)C(=O)CN(CCCCN)C(=O)CN(CCCCN)C(=O)CN(CCCCN)C(=O)CN)C(=O)O (H-G[Nlys][Nlys][Nlys][Nlys][Nlys][Nlys][Nlys][Nlys]K-OH) | > 168 |  | > 48 | 92 | 80 |  | 56 | 20
N=C(N)NCCCC[C@H](NC(=O)[C@H](CCCCNC(=N)N)NC(=O)[C@H](CCCCNC(=N)N)NC(=O)[C@H](CCCCNC(=N)N)NC(=O)[C@H](CCCCNC(=N)N)NC(=O)[C@H](CCCCNC(=N)N)NC(=O)[C@H](CCCCNC(=N)N)NC(=O)[C@@H](N)CCCCNC(=N)N)C(=O)N[C@H](C=O)CCCCN | > 168 |  | 15 | 91 | 45 | 5 | 20 | 
NCCCC[C@@H](C=O)NC(=O)[C@H](CCCCN)NC(=O)[C@H](CCCCN)NC(=O)[C@H](Cc1c[nH]cn1)NC(=O)[C@H](CCCCN)NC(=O)[C@H](CCCCN)NC(=O)[C@H](Cc1c[nH]cn1)NC(=O)[C@H](CCCCN)NC(=O)[C@@H](N)CCCCN (H-KKHKKHKKK-aldehyde) | > 168 |  | 6 | 86 | 73 |  | 52 | 20
NCCCC[C@@H](C=O)NC(=O)[C@H](Cc1c[nH]cn1)NC(=O)[C@H](CCCCN)NC(=O)[C@H](Cc1c[nH]cn1)NC(=O)[C@H](CCCCN)NC(=O)[C@H](Cc1c[nH]cn1)NC(=O)[C@H](CCCCN)NC(=O)[C@H](Cc1c[nH]cn1)NC(=O)[C@@H](N)CCCCN (H-KHKHKHKHK-aldehyde) | > 168 |  | 6 | 88 | 87 | >20 | 73 | 
NCCCC[C@@H](C=O)NOC(=O)C(CCCN)NOC(=O)C(CCCN)NC(=O)[C@H](CCCCN)NC(=O)[C@H](CCCCN)NC(=O)[C@H](CCCCN)NC(=O)[C@H](CCCCN)NOC(=O)C(CCCN)NOC(=O)C(N)CCCN (some centres undefined) |  |  |  | 97 | 69 | 5 | 52 | 
NCCCC[C@@H](C=O)NC(=O)[C@H](Cc1c[nH]cn1)NC(=O)[C@H](Cc1c[nH]cn1)NC(=O)[C@H](Cc1c[nH]cn1)NC(=O)[C@H](Cc1c[nH]cn1)NC(=O)[C@H](Cc1c[nH]cn1)NC(=O)[C@H](Cc1c[nH]cn1)NC(=O)[C@H](Cc1c[nH]cn1)NC(=O)[C@@H](N)Cc1c[nH]cn1 (H-HHHHHHHHK-aldehyde) | > 168 |  | 44 | 81 | 74 | >20 | 64 | 

Continued, in another order:

half-life [2] [h] | T1/2 [5] | half-life [7] [h] | Structure (SMILES) | UTC [1] [%] | UTC [3] [%] | IC50 for cell proliferation [4] [µM] | UTC [6] [%] | IC50 [8] [µM]
> 168 | No data available |  | NCCCC[C@@H](C=O)NOC(=O)C(CCCN)NC(=O)[C@H](CCCCN)NOC(=O)C(CCCN)NC(=O)[C@H](CCCCN)NOC(=O)C(CCCN)NC(=O)[C@H](CCCCN)NOC(=O)C(CCCN)NC(=O)[C@@H](N)CCCCN (some centres undefined) | 94 | 61 | 5 | 42 | 
> 168 | No data available |  | NCCCC[C@@H](C=O)NOC(=O)[C@H](CCCN)NOC(=O)[C@H](CCCN)NC(=O)[C@H](CCCCN)NC(=O)[C@H](CCCCN)NC(=O)[C@H](CCCCN)NC(=O)[C@H](CCCCN)NOC(=O)[C@H](CCCN)NOC(=O)[C@@H](N)CCCN |  |  |  |  | 
> 168 |  | 22 | CN(C)CCCC[C@H](NC(=O)[C@H](CCCCN)NC(=O)[C@H](CCCCN)NC(=O)[C@H](CCCCN(C)C)NC(=O)[C@H](CCCCN)NC(=O)[C@@H](N)CCCCN)C(=O)N[C@@H](CCCCN)C(=O)N[C@@H](CCCCN)C(=O)N[C@H](C=O)CCCCN (H-KK[Lys(Me2)]KK[Lys(Me2)]KKK-aldehyde) | 96 | 78 | 5 | 41 | 
> 168 |  | 29 | NCCCC[C@H](NC(=O)[C@H](CCCCN)NC(=O)[C@H](CCCCN)NC(=O)CN(CCCCN)C(=O)[C@H](CCCCN)NC(=O)[C@H](CCCCN)NC(=O)CN(CCCCN)C(=O)[C@H](CCCCN)NC(=O)[C@@H](N)CCCCN)C(=O)O (H-KK[Nlys]KK[Nlys]KKK-OH) | 104 | 88 |  | 60 | 20
> 168 |  | 18 | NCCCC[C@@H](C=O)NC(=O)[C@H](CCCCN)NC(=O)[C@H](CCCCN)NOC(=O)[C@H](CCCN)NC(=O)[C@H](CCCCN)NC(=O)[C@H](CCCCN)NOC(=O)[C@H](CCCN)NC(=O)[C@H](CCCCN)NC(=O)[C@@H](N)CCCCN | 94 | 65 |  | 34 | 20
120 |  |  | NCCCCC[C@H](NC(=O)[C@H](CCCCCN)NC(=O)[C@H](CCCCN)NC(=O)[C@H](CCCCN)NC(=O)[C@H](CCCCN)NC(=O)[C@H](CCCCN)NC(=O)[C@H](CCCCCN)NC(=O)[C@@H](N)CCCCCN)C(=O)N[C@H](C=O)CCCCN (H-[hLys][hLys]KKKK[hLys][hLys]K-aldehyde) | 86 | 66 | >20 | 34 | 
> 168 |  | 10 | NCCCCC[C@H](NC(=O)[C@H](CCCCN)NC(=O)[C@H](CCCCN)NC(=O)[C@H](CCCCCN)NC(=O)[C@H](CCCCN)NC(=O)[C@@H](N)CCCCN)C(=O)N[C@@H](CCCCN)C(=O)N[C@@H](CCCCN)C(=O)N[C@H](C=O)CCCCN (H-KK[hLys]KK[hLys]KKK-aldehyde) | 76 | 61 | >20 | 31 | 
> 168 |  | > 48 | NCCCC[C@@H](C=O)NC(=O)[C@H](CCCCN)NC(=O)[C@@H](CCCCN)NC(=O)[C@H](CCCCN)NC(=O)[C@H](CCCCN)NC(=O)[C@@H](CCCCN)NC(=O)[C@H](CCCCN)NC(=O)[C@@H](N)CCCCN | 102 | 87 |  | 62 | 20
> 168 |  | 17 | NCCCCC[C@H](NC(=O)[C@H](CCCCCN)NC(=O)[C@H](CCCCCN)NC(=O)[C@H](CCCCCN)NC(=O)[C@H](CCCCCN)NC(=O)[C@H](CCCCCN)NC(=O)[C@H](CCCCCN)NC(=O)[C@@H](N)CCCCCN)C(=O)N[C@H](C=O)CCCCN (H-[hLys][hLys][hLys][hLys][hLys][hLys][hLys][hLys]K-aldehyde) | 87 | 65 | 10 | 31 | 
